# GPR7 antagonist = human neuropeptides B/W receptor 1 antagonism; GPR7-expressing cells, fluorescence antagonist assay; inhibition, % at 4.4 µM; actives 1.1% (n = 290,000); AID 1861; in the data active means inhibition above about 16%, passing the limit was not always enough;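 further: cells stimulated with the agonist NPW; 0% = agonist with vehicle and 100% = vehicle without agonist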
# Target sequence (P48145 whole entry, looked up): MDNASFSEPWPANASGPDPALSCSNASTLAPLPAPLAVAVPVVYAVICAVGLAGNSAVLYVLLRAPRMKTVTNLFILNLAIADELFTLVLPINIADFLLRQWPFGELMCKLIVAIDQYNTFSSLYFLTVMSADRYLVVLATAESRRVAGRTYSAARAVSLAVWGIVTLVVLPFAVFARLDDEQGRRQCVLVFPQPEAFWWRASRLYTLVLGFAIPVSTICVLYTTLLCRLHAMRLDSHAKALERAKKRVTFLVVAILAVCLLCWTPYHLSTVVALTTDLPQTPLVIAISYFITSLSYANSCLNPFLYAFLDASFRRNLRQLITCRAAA
# EBV gp42 inh = EBV gp42 inhibition; Fluorescence polarization binding assay, mP read-out; AID 1085; inhibition, % (tested at 21.74 µM); actives 0.42% (n = 220,000); in the data active means inhibition above about 50%
# Target sequence (Q1HVG2 whole entry, looked up): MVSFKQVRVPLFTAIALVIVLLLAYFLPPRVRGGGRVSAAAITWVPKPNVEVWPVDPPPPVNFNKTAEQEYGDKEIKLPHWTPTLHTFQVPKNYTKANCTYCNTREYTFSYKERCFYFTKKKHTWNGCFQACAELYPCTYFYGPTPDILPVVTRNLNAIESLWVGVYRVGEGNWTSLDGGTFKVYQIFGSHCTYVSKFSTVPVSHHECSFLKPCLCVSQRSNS
# HCV NS3 hel inh = HCV NS3 helicase inhibition. actives 0.56% (n = 290,000). NS3 helicase DNA unwinding, Cy5 molecular beacon fluorescence. inhibition, % at 10.9 µM;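 active means inhibition above the mean of all tested compounds plus 3 SD, set per campaign, cut at about 35% in these data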;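 further: 0% = DMSO wells and 100% = thioflavine S control wells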
#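 assay system = NS3 helicase fragment of HCV | buffer or medium = MOPS pH 6.5, MgCl2, DTT, Tween20, BSA | timing = 60 min unwinding reaction at 25 °C after ATP addition | signal = Cy5 beacon fluorescence read at start and 1 h | read-out basis = % inhibition of unwinding | control set = low DMSO, high thioflavine S at 110 µM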
# ZTA DNA inh = blocks Epstein-Barr virus ZTA, an EBNA-1 counter-screen; P03206; ZTA-DNA binding, fluorescence polarization; inhibition, % at 11 µM; actives 0.15% (n = 320,000); AID 2234; in the data active means inhibition above about 33%
# Target sequence (P03206 whole entry, looked up): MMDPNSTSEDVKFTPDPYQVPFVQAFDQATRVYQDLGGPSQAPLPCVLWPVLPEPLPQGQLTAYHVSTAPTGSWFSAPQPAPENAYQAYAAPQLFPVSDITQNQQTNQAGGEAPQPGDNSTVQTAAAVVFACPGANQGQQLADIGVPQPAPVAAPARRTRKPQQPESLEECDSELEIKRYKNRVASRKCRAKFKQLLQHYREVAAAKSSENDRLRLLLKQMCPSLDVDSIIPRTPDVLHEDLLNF
# EBNA-1 inh = blocks EBNA-1 binding to DNA. EBNA-1 DNA binding, fluorescence polarization. inhibition, % at 14.8 µM. actives 0.34% (n = 300,000); in the data active means inhibition above about 28%
# HCV core dimer = HCV core protein dimerization inhibition | TR-FRET GST/Flag-core106 dimerization, 1536-well | AID 1899 | actives 0.33% (n = 300,000) | inhibition, % at 5 µM;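 active means inhibition above the mean of all tested compounds plus 3 SD, set per screening campaign, cut at about 45% in these data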
#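 System: GST-tagged and Flag-tagged HCV core protein residues 1-106 / Input: core106 proteins, GST 13.5 nM and Flag 17 nM / Buffer or medium: KF-containing HEPES buffer, pH 7.45, DTT, CHAPS, BSA / Probe or stimulus: Eu-anti-GST and XL665-anti-Flag labelled anti-tag antibodies / Schedule: 4 h, 22.5 °C incubation / Technique: TR-FRET 671 and 617 nm emission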
# GPR7 antag cf = human GPR7 antagonism, confirmation assay; shares compounds with GPR7 antagonist; AID 1952; GPR7-expressing cells, calcium fluorescence antagonist mode; inhibition, % at 4.4 µM; actives 52% (n = 2,400); in the data active means inhibition above about 24%;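 further: stimulated with the GPR7 agonist NPW; 0% = agonist plus vehicle and 100% = vehicle alone without agonist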
# MCHR1 antag = antagonizes human MCHR1, a GPR7 antagonist counter-screen; shares compounds with GPR7 antagonist; MCHR1-expressing cells, fluorescence antagonist assay; actives 62% (n = 2,400); inhibition, % at 4.4 µM; AID 2148; in the data active means inhibition above about 22%;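 further: 0% = vehicle with agonist and 100% = vehicle without agonist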
# EBNA-1 inh conf = EBNA-1 (EBV) inhibition, confirmation | Recombinant EBNA-1 DBD, Cy5-DNA fluorescence polarization | shares compounds with EBNA-1 inh | actives 35% (n = 830) | inhibition, % at 14.8 µM;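 active means mean inhibition across replicates above a set limit taken from the earlier primary screen, cut at about 28% in these data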;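 further: plate controls were EBNA-1 protein with DMSO for no effect and wells lacking EBNA-1 for full effect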
# ZTA counter trip = ZTA (EBV) inhibition, triplicate counter-screen | shares compounds with EBNA-1 inh | Zta-ZRE DNA binding, Cy5 fluorescence polarization | inhibition, % at 11.1 µM | 830 tested, under 10 active;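 active means mean inhibition over triplicates above a set limit taken from the primary EBNA-1 screen, cut at about 37% in these data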;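 further: purified full length Zta protein with Cy5 labeled ZRE DNA probe; 0% = Zta with DMSO and 100% = wells lacking Zta protein; inhibitors lower polarization by freeing the labeled DNA probe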
# Zta DNA confirm = EBV ZTA DNA binding inhibition, confirmation; shares compounds with ZTA DNA inh; Zta-ZRE DNA binding, fluorescence polarization; inhibition, % at 11.1 µM; actives 30% (n = 320); AID 2361;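 active means mean inhibition across triplicate runs above the hit threshold derived for the original primary screen, cut at about 33% in these data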;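 further: 0% = Zta with DMSO and 100% = wells lacking Zta protein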
# EBNA1 counter = blocks EBNA-1 DNA binding in ZTA counter-screen. shares compounds with ZTA DNA inh. fluorescence polarization. inhibition, % at 14.8 µM. 320 tested, under 10 active. AID 2362; call rule not given here
# * = called active by the depositor; / = no result shown. The list is not random: actives were taken first. Their share in the collection is about 2.3%.
SMILES,GPR7 antagonist,EBV gp42 inh,HCV NS3 hel inh,ZTA DNA inh,EBNA-1 inh,HCV core dimer,GPR7 antag cf,MCHR1 antag,others
CCN(c1ccccc1)S(=O)(=O)c1cccc(C(=O)Nc2ccc(C)cn2)c1,-22.7,/,-9.8,3.7,1.9,1.8,/,/,
O=C(Cc1ccc([N+](=O)[O-])cc1)Nc1cc(C(F)(F)F)cc(C(F)(F)F)c1,-18.1,3.2,-1.2,4.4,1.4,3.3,/,/,
CC(C)(C)OC(=O)N1CCC(c2c(C(=O)NCC3CCN(C4CCCC4)C3)cnn2-c2ccccc2Cl)CC1 (centres undefined),44.4*,/,-30.1,1.1,-10.2,-3.8,49.1*,22.6*,
O=C(Cc1ccc([N+](=O)[O-])cc1)Nc1cccc(C(F)(F)F)c1,39.0*,-9.8,-15.9,-10.5,1.1,-9.8,29.9*,56.7*,
O=C(Nc1ccc2c(c1)CCCN2C(=O)c1cccs1)c1c(F)cccc1Cl,25.9*,/,2.0,42.3*,-10.8,-4.5,16.0,40.6*,Zta DNA confirm=2.8;EBNA1 counter=-2.9
O=C(c1ccc(Cl)c(S(=O)(=O)N2CCCCCC2)c1)N1CCCCC1,/,/,18.2,-7.9,-1.2,-23.6,/,16.2,
O=C(CCNC(=O)c1ccccc1Cl)NCCc1ccc(C(F)(F)F)cc1,2.5,/,7.0,-20.6,0.9,2.1,/,/,
Cn1c(=O)c2cc(NCc3ccccc3)nnc2n(C)c1=O,-1.9,0.0,-2.2,51.5*,25.6,-0.5,/,/,Zta DNA confirm=-11.7;EBNA1 counter=-7.5
Cc1ccc(CN2CCSc3ccc(C(=O)N4CCOCC4)cc32)cc1,-16.6,/,2.0,1.6,2.5,-6.5,/,/,
Cc1ccc(N2CC(C(=O)Nc3nnc(SCC(=O)NCC4CCCO4)s3)CC2=O)cc1C (centres undefined),-15.1,/,9.9,-1.0,6.7,26.9,/,/,
CC(=O)Nc1cccc(C(=O)/C=C/c2ccc(N(C)C)cc2)c1,29.5*,-95.7,-8.0,1.4,-6.3,-5.8,60.4*,61.6*,
Cc1c(C(=O)N2CCN(c3ccccc3)CC2)sc2ncnc(N3CCN(c4ccccn4)CC3)c12,5.1,/,-0.5,14.2,-7.2,5.5,/,/,
CCN1C(=O)/C(=C2/Sc3ccccc3N2CC)SC1=S,-15.8,/,6.1,-4.2,-4.9,-4.5,/,/,
O=C(Nc1nc(-c2ccccc2)cs1)C1CCCO1 (centres undefined),12.1,5.1,11.0,-23.9,1.2,-0.8,/,/,
Cc1cc(OCC(=O)Nc2ccncc2)ccc1Br,23.1*,-5.2,-5.2,9.0,-4.7,0.6,36.3*,49.9*,
CCN(CC)c1ccc(/C=C/c2ccc3ccc(OC)cc3[n+]2CC)cc1,46.8*,/,-14.8,50.1*,11.3,-29.0,65.5*,64.8*,Zta DNA confirm=30.1;EBNA1 counter=-1.4
CCc1ccccc1NC(=O)CSc1nnc(C2CC2)n1CC1CCCO1 (centres undefined),2.6,/,10.8,9.0,-12.0,-3.8,/,/,
CCOc1ccc(CN(C)C(=O)[C@H](Cc2ccccc2)NC(=O)OCc2ccccc2)cc1OC,2.1,/,-18.2,13.0,-0.1,12.5,/,/,
CCCCSc1oc(-c2ccco2)nc1S(=O)(=O)c1ccccc1,-8.1,/,-4.8,13.7,6.0,6.9,/,/,
COCc1cc(C)nc(SCc2ccccc2Cl)c1C#N,-8.5,/,-8.4,-1.2,-7.3,-5.0,/,/,
CCc1ccc(NC(=O)C/C(C)=N/NC(=O)COc2ccc(C)cc2Br)cc1,42.0*,/,22.4,-13.3,-7.9,-1.4,-3.8,-8.8,
Cc1ccc(CS(=O)(=O)Cc2ccc(C(=O)NCCc3ccccc3)o2)cc1,-1.0,/,-0.5,12.1,-6.4,-0.7,/,/,
CCC1CCCCN1S(=O)(=O)c1ccc(NC(=O)c2nc(S(C)(=O)=O)ncc2Cl)cc1 (centres undefined),74.2*,/,-29.8,8.6,-7.0,12.6,90.4*,101.0*,
O=C(CSCc1ccccc1)Nc1ccc2c(c1)C(=O)NC2=O,23.5*,-0.8,2.2,1.0,0.9,-0.2,35.5*,34.4*,
CCOC(=O)CNC(=S)N(CCCN1CCCCC1)Cc1cccs1,35.2*,-6.5,0.8,-1.8,7.7,-5.6,8.5,16.0,
SMILES,GPR7 antagonist,EBV gp42 inh,HCV NS3 hel inh,ZTA DNA inh,EBNA-1 inh,HCV core dimer,GPR7 antag cf,MCHR1 antag,others
COc1cccc(-c2nnc3sc(-c4ccccc4)nn23)c1,6.0,2.8,0.8,-18.5,-5.1,3.5,/,/,
O=C(CSc1nnc(-c2cccc(S(=O)(=O)N3CCCC3)c2)n1-c1ccccc1)Nc1ccc(C(=O)O)cc1,26.4*,-14.1,0.6,-6.4,-1.8,1.0,10.6,13.1,
Cc1ccccc1OCc1nnc(SCC(=O)NCc2ccco2)n1C,-16.2,5.2,4.5,35.0*,12.9,0.0,/,/,Zta DNA confirm=-8.4;EBNA1 counter=0.3
COc1ccc(/C(O)=C2/C(=O)C(=O)N(c3ccccn3)C2c2ccc(OC)cc2)cc1 (centres undefined),-7.9,/,5.0,/,/,/,/,/,
CC(=O)Nc1sc(N/N=C\c2ccc(O)cc2)nc1-c1cccs1,-13.3,-0.3,3.9,-9.4,-11.5,2.1,/,/,
COc1ccc(CC(=O)N(C)CC(=O)Nc2cccc(F)c2)cc1S(=O)(=O)N1CCOCC1,-9.0,/,-3.4,1.5,7.8,-6.1,/,/,
Cc1c(NC(=O)C2CCCCC2)cc(C(=O)N2CCOCC2)cc1[N+](=O)[O-],-4.1,-2.4,9.5,-2.8,-7.4,-14.9,/,/,
Cc1ccccc1NC(=O)CNC(=O)c1ccc(C(F)(F)F)cc1,-4.0,-9.2,4.8,-0.5,6.6,-1.0,/,/,
COC(=O)CN1C(c2ccccc2)=Nc2ccc(Cl)cc2C1c1ccccc1 (centres undefined),27.9*,16.9,-10.1,-1.1,-1.7,2.9,4.2,22.8*,
Cc1cc(C(=O)N2CCC(Cc3ccccc3)CC2)ccc1[N+](=O)[O-],/,10.4,-5.7,-0.3,17.4,17.2,/,21.2,
O=C(NCCc1ccc(Cl)cc1)C1CCC(CNc2nc(=S)[nH]c3ccccc23)CC1 (centres undefined),-3.4,-17.4,-7.6,4.6,29.8*,10.7,/,/,EBNA-1 inh conf=32.0*;ZTA counter trip=0.1
O=C(c1cc(F)ccc1F)C1CCCN(Cc2cccn2-c2ccccn2)C1 (centres undefined),36.7*,-19.1,-4.9,3.8,-1.9,-1.0,19.7,24.3*,
CCOC(=O)c1ccc(S(=O)(=O)NNC(=O)c2cccc(N(C)C)c2)cc1,-4.4,-0.7,1.9,-9.5,-9.0,-2.5,/,/,
CCOc1nc(C)cc(C)c1S(=O)(=O)c1cccc(Cl)c1,-18.7,/,22.0,-23.6,-7.3,-7.7,/,/,
COc1cccc(-n2nnnc2SCC(=O)Nc2ccc(NC(C)=O)cc2)c1,5.3,/,3.8,-20.2,-0.8,-7.7,/,/,
Cc1cccc(N2CCN(C3=NC(=O)C(=C4CCCCC4)S3)CC2)c1,-7.4,-26.1,-10.8,15.6,3.0,20.5,/,/,
